The target of data set [1] is Neuronal acetylcholine receptor; alpha3/beta4 (Homo sapiens, UniProt P30926+P32297). Description: Displacement of [3H]epibatidine from alpha3beta4 nAChR expressed in IMR32 cells. It counts as cell-based, IMR-32. The gist of the method:
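Alpha3β4 binding in IMR32 cells with [3H]epibatidine radioligand. Six-point concentration-response curve run in triplicate and averaged.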
Background: Loss of bound radioactivity is the signal in a displacement assay; it reports binding, not function.

The nature of data set [2]: Agonist activity at human alpha7 nAChR/mouse 5HT3 chimeric receptor expressed in SH-EP1 cells assessed as increase in intracellular calcium level relative to 100 uM nicotine. The data set is classed as functional. The gist of the method: (§1)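 α7-5HT3 chimera stably in SH-EP1 cells grown to confluence; loaded with Calcium Green 1 AM (2 μM final) 60 min at 37 °C. Compound added directly; calcium rise read by FLIPR (excitation 488 nm, emission >525 nm).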
For orientation: Calcium flux is commonly read through the fluorescence of an indicator in the cells.

Data set [3] concerns the target Neuronal acetylcholine receptor subunit alpha-7 (Rattus norvegicus, UniProt Q05941). Kind of data set: Displacement of [125I]BTX from rat alpha7 nicotinic acetylcholine receptor expressed in GH4C1 cells. The data set is classed as cell-based, GH4-C1. A digest of the protocol:
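GH4C1 membranes (20 mM HEPES, 118 mM NaCl, 4.5 mM KCl, 2.5 mM CaCl2, 1.2 mM MgSO4, pH 7.5) incubated 2 h at 37 °C with [125I]α-bungarotoxin 0.4 nM final. Nonspecific binding with 1 μM methyllycaconitine; filtration onto PEI-treated GF/B filters. Ki = IC50/(1+[L]/KD); six-point curves in triplicate; geometric mean with 95% CI.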

In data set [4] the target is T1, 5-hydroxytryptamine receptor 3A (Mus musculus, UniProt P23979).
T1 sequence (P23979 whole entry): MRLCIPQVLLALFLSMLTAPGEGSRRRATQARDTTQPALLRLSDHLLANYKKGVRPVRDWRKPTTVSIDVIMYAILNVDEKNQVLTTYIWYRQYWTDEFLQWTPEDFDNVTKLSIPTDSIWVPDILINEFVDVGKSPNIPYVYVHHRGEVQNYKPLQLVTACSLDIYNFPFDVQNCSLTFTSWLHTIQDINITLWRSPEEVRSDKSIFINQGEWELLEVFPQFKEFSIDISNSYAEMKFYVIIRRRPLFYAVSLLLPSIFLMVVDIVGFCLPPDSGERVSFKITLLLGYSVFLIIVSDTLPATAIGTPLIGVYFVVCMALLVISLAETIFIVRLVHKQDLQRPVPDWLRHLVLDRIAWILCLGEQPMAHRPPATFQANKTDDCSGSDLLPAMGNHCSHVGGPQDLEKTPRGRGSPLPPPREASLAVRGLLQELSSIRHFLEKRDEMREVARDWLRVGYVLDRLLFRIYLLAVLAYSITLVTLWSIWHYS
Kind of data set: Displacement of [3H]LY278584 from mouse 5HT3 receptor expressed in HEK293 cells. It counts as cell-based. A digest of the protocol:
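Mouse 5-HT3A in HEK293 cell homogenate, 20 mM Tris-HCl pH 7.4 with 154 mM NaCl. [3H]LY278584 1 nM final; nonspecific binding with 10 μM ICS205-930; 60 min at 37 °C, then filtration onto PEI-soaked GF/B. Ki by Cheng-Prusoff; mean of three six-point curves in triplicate in one assay; tropisetron standard.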

Data set [5] in a line: Agonist activity at human alpha7 nAChR/mouse 5HT3 chimeric receptor expressed in SH-EP1 cells assessed as increase in intracellular calcium level. The data set is classed as functional, cell-based. A digest of the protocol:
as §1

Data set [6] concerns the target T2, 5-hydroxytryptamine receptor 3A (Homo sapiens, UniProt P46098).
T2 sequence (P46098 whole entry): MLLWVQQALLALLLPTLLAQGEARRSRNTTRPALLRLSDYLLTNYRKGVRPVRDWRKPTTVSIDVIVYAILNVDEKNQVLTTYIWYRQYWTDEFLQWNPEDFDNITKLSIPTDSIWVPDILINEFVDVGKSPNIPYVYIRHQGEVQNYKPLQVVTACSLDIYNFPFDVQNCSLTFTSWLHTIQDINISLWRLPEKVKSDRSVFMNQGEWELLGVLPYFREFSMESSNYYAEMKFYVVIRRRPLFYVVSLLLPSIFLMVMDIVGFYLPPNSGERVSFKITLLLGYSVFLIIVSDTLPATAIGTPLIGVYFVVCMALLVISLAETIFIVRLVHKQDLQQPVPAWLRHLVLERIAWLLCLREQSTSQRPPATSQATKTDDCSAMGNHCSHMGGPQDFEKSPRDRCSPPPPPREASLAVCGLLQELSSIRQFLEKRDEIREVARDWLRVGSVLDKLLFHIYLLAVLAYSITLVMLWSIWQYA
Description: […] at human 5HT3 receptor expressed in human skin epithelial cells assessed as stimulation of calcium flux by FLIPR assay. It counts as functional, cell-based, Epithelial cell. A digest of the protocol:
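Human 5-HT3A stably in human skin epithelial cells, plated 15 000 cells/well 2 days ahead; loaded 1 h at 37 °C with Fluo-4 (8 μM final), washed into HBSS with 20 mM Tris-HEPES, 1 μM atropine, 4 mM Ca2+, pH 7.4. Compound added 2 min, then 5-HT challenge (250 nM final) 2 min; FLIPR calcium read.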

The subject of data set [7] is CHO. Description: Toxicity in CHO cells assessed as induction of DNA fragments by in vitro micronucleus assay. It counts as cell-based, Cricetulus griseus. Particulars: chinese hamster.
The target in data set [8] is Voltage-gated inwardly rectifying potassium channel KCNH2 (Homo sapiens, UniProt Q12809).
Data set [9] is described as follows: Selectivity for rat alpha7 nicotinic acetylcholine receptor over mouse 5HT3 receptor.

Chain of Neuronal acetylcholine receptor subunit alpha-7 (Q05941 whole entry): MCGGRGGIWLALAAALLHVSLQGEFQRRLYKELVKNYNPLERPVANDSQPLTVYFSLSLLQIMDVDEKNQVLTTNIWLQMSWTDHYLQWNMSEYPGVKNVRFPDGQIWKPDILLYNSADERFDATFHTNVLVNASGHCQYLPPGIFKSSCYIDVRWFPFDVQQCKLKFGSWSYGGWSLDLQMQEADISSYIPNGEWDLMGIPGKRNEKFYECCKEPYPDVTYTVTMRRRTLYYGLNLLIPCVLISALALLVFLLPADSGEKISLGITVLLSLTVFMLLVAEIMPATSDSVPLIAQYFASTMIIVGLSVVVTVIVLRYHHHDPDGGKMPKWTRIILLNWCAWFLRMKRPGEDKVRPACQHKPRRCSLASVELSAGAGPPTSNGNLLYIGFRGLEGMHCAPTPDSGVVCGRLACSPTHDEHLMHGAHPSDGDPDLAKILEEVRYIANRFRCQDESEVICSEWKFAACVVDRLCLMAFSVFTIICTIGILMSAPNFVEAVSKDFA
Chain of Voltage-gated inwardly rectifying potassium channel KCNH2 (Q12809 whole entry): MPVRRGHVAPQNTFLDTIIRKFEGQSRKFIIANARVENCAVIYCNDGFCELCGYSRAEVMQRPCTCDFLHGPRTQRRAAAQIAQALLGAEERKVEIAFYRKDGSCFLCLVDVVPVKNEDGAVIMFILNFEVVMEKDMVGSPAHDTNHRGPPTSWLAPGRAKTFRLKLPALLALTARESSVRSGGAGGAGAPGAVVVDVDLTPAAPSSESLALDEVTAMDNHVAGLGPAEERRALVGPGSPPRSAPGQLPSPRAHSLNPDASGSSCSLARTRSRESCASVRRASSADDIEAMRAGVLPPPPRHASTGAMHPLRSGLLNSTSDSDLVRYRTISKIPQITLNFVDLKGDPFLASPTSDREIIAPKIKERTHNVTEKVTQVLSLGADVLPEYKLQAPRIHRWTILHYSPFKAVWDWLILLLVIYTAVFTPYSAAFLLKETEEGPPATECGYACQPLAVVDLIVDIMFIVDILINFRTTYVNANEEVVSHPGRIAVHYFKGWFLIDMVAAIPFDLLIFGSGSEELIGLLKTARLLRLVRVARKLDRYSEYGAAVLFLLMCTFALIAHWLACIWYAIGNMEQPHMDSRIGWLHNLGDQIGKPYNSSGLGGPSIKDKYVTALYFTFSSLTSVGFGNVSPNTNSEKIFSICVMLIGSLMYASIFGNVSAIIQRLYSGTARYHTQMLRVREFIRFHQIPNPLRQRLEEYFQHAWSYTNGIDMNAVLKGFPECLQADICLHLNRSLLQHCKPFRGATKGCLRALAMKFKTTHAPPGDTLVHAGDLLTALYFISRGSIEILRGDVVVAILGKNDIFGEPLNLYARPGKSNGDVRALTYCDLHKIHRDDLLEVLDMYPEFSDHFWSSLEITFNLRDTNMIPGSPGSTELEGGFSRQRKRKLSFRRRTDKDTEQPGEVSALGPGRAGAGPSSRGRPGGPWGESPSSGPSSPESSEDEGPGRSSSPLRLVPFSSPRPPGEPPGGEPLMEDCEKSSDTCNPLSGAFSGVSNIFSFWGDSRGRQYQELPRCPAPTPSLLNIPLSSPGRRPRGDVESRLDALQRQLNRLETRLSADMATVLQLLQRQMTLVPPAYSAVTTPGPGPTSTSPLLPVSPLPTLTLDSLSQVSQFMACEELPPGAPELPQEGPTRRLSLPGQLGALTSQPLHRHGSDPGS
Chain of Neuronal acetylcholine receptor; alpha3/beta4 (P30926 whole entry): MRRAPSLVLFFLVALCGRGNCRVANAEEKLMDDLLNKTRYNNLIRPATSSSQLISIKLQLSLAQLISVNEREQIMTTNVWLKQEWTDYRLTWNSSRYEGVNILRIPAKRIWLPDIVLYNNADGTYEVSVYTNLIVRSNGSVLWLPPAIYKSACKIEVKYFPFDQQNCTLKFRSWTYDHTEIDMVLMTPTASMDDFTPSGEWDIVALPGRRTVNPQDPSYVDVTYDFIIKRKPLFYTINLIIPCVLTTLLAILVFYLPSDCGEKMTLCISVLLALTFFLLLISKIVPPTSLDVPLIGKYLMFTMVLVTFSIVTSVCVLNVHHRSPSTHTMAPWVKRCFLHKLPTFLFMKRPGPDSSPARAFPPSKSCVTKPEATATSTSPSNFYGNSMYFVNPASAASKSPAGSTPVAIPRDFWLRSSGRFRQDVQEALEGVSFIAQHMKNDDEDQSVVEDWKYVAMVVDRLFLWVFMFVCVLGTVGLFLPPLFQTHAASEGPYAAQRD
Chain of Neuronal acetylcholine receptor; alpha3/beta4 (P32297 whole entry): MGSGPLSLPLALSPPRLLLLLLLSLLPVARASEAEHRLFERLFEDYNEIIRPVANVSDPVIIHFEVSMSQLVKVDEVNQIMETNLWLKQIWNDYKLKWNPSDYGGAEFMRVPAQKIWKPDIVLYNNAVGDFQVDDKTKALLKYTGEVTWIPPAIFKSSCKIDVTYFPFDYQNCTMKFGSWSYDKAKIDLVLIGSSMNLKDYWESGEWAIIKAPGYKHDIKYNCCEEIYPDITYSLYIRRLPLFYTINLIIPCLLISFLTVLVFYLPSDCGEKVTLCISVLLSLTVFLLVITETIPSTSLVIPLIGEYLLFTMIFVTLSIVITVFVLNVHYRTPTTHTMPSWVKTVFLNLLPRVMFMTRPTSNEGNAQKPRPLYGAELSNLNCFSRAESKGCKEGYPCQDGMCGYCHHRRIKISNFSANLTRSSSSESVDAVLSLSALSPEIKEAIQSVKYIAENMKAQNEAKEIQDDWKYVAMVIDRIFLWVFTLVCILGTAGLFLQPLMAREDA

In general, IC50 refers to the point on the concentration scale where inhibition reaches its midpoint. For `O=c1c(Br)ccc2n1C[C@@H]1CNC[C@H]2C1`, the half-maximal inhibitory concentration (IC50) in [1] amounted to 15.6 nM.

What is called Ki is the dissociation constant of the complex between target and ligand, obtained from inhibition or displacement. The EC50 is the concentration that produces a half-maximal response. For `Cc1nc2nc(N3CCN4CCC3CC4)oc2cc1Cl`, in data set [2], the Efficacy is 58%. In addition, the inhibition constant (Ki) was found to be 3.19 nM in [3] and 0.244 µM in data set [4]. Also, in data set [5], the concentration for a half-maximal effect (EC50) worked out at 160 nM. Besides, the IC50 in [6] turned out to be 70 nM; in data set [8], 16.2 µM. Further, in [7], the Activity entry is listed as “Non-toxic”.

For the compound `c1ccc(-c2ccc3oc(N4CCN5CCC4CC5)nc3n2)cc1`, the Efficacy in data set [2] is listed as 71%. Moreover, the inhibitory constant (Ki) is 3.22 nM in data set [3] and > 3.58 µM in [4]. Moreover, in data set [5], the EC50 came to 320 nM. Further, in [9], the Ratio Ki was 3.

`Fc1cnc2nc(N3CCN4CCC3CC4)oc2c1`: the Efficacy in [2] is recorded as 64%. Moreover, the figures for the Ki in data set [3] and in [4] were 17.2 nM and 6.2 µM, respectively. Further, the EC50 in data set [5] was determined as 213 nM. The 50% inhibitory concentration (IC50) in [6] worked out at 2480 nM; in data set [8] it was 8.7 µM. In data set [7], the Activity result is “Toxic”.

(Values after ChEMBL document CHEMBL1159071, “Discovery of 4-(5-methyloxazolo[4,5-b]pyridin-2-yl)-1,4-diazabicyclo[3.2.2]nonane (CP-810,123), a novel alpha 7 nicotinic acetylcholine receptor agonist for the treatment of cognitive disorders in schizophrenia: synthesis, SAR development, and in vivo efficacy in cognition models” (J Med Chem, 2010).)
